For one experiment, the system named is Canis familiaris. Kind of experiment: In vitro elimination of Pu (given as citrate) from in vivo tagged canine liver cytosol after administration of the compound; value expressed as following filtrate to residue activity. Format: functional, Canis lupus familiaris. The procedure, abridged:
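Liver homogenate in 0.25 M sucrose from a dog injected with Pu-citrate 7 days before sacrifice. Spun 20 min at 40000g to give cytosol, which was dialyzed against 50 mM TRIS-HCl. Cytosol mixed 1:1 with 4 mM compound (stock) in 0.1 M TRIS-HCl, pH 7.5, 270–300 mOsm. Incubated 2 h at 40 °C, then pressure-filtered through a 10000 Da cutoff. Read-out: Pu filtrate/residue ratio; control had no compound.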

The test system of experiment [1] is Rattus norvegicus. In words: Reduction in whole body 241Am after daily feeding of 200 uM of the compound/kg of body weight to rats for 10 days. Format: functional. The procedure, abridged: (§1)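 Sprague-Dawley rats aged 60 days, nine per group. ²⁴¹Am in citrate buffer pH 3.5 given as a single jugular iv injection. From one week later, compound given at 50 μmol/rat (about 200 μmol/kg) in a daily 25 g chow ration for 10 days; untreated controls. Tissues counted for ²⁴¹Am at necropsy. Reduction = […]. p values given.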

The test system of experiment [2] is Rattus norvegicus. Kind of experiment: Reduction in carcass 241Am after daily feeding of 200 uM of the compound/kg of body weight to rats for 10 days. Format: functional. Summed up: as §1
The species entered for experiment [3] is Rattus norvegicus. In words: Percent retention in rat lumen was measured in situ using intestinal tied-loop technique. Format: functional, organism-based.
For experiment [4], the system named is Rattus norvegicus. Kind of experiment: Weight gain after daily feeding of 200 uM of the compound/kg of body weight to rats for 10 days. Format: functional. The procedure, abridged: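 Sprague-Dawley rats aged 60 days, nine per group, given ²⁴¹Am iv (jugular, citrate pH 3.5) one week before feeding began. Compound given at 50 μmol/rat (about 200 μmol/kg) daily in 25 g chow for 10 days; untreated controls. Weight gain over the feeding period reported as mean ± deviation.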

For experiment [5], the species on record is Rattus norvegicus. In words: Percent retention in rat carcass was measured in situ using intestinal tied-loop technique. Format: functional, organism-based.
Experiment [6] is filed under the species Rattus norvegicus. Kind of experiment: Percent retention in rat gut section was measured in situ using intestinal tied-loop technique. Format: functional, organism-based.
For experiment [7], the species on record is Rattus norvegicus. Kind of experiment: Percent retention in rat visera was measured in situ using intestinal tied-loop technique. Format: functional, organism-based.
In experiment [8] the test system is Rattus norvegicus. Kind of experiment: Reduction in both femora 241Am after daily feeding of 200 uM of the compound/kg of body weight to rats for 10 days. Format: functional. Summed up:
as §1

Experiment [9] has as its system Rattus norvegicus. Kind of experiment: Reduction in one kidney 241AM after daily feeding of 200 uM of the compound/kg of body weight to rats for 10 days. Format: functional. Summed up: as §1
Experiment [10] is filed under the species Rattus norvegicus. Kind of experiment: Percent retention in rat liver was measured in situ using intestinal tied-loop technique. Format: functional, organism-based.
Experiment [11] has as its system Rattus norvegicus. Kind of experiment: Reduction in liver 241Am after daily feeding of 200 uM of the compound/kg of body weight to rats for 10 days. Format: functional. The procedure, abridged:
as §1

The source of these data is ChEMBL document CHEMBL1126008, “Decorporation of aged americium deposits by oral administration of lipophilic polyamino carboxylic acids” (1992).

Molecules are shown by their SMILES.

In the experiment with Canis familiaris, `CCCCCCCCN(CCN(CCN(CCN(CC(=O)O)CC(=O)O)CC(=O)O)CC(=O)O)CC(=O)O` yielded an Activity of 0.16.
Regarding `CCCCCCCCCCCCN(CCN(CCN(CCN(CC(=O)O)CC(=O)O)CC(=O)O)CC(=O)O)CC(=O)O`, the Reduction in the experiment with Rattus norvegicus [1] is listed as 29%; with Rattus norvegicus [2], 20%; in the experiment on Rattus norvegicus [8], 17%; in the experiment on Rattus norvegicus [9], 23%; in the experiment on Rattus norvegicus [11], 71%. For the same molecule, the Retention was 73% in the experiment filed under Rattus norvegicus [3]; 20% in the experiment listed under Rattus norvegicus [5]; 73% in the experiment filed under Rattus norvegicus [6]; 4% in the experiment listed under Rattus norvegicus [7]; 3% in the experiment filed under Rattus norvegicus [10]. For the same molecule, the Weight with Rattus norvegicus [4] came out at 55.7 g. Moreover, in the experiment with Canis familiaris, the Activity was 0.26.
As for `CCCCCCCCCCCCCCCCCCCCCCN(CCN(CCN(CCN(CC(=O)O)CC(=O)O)CC(=O)O)CC(=O)O)CC(=O)O`, the Reduction came out at 44% with Rattus norvegicus [1]; 37% in the experiment with Rattus norvegicus [2]; 32% with Rattus norvegicus [8]; 26% in the experiment on Rattus norvegicus [9]; 89% in the experiment with Rattus norvegicus [11]. This molecule also came in with a Weight with Rattus norvegicus [4] of 70.2 g.
